Data from ChEMBL document CHEMBL4715736, “Identification of anticancer agents based on the thieno[2,3-b]pyridine and 1H-pyrazole molecular scaffolds” (2016).

Test system: TK-10
Assay: Growth inhibition of human TK-10 cells assessed as cell growth at 1 uM incubated for 48 hrs by sulforhodamine B assay relative to control
Type: functional
Conditions: read-out: Activity

Row | Structure (SMILES) | growth at 1 µM [%]
1 | CCc1ccccc1NC(=O)c1sc2nc3c(cc2c1N)C(=O)CCC3 | 55

Test system: OVCAR-3
Assay: Growth inhibition of human OVCAR-3 cells assessed as cell growth at 0.1 uM incubated for 48 hrs by sulforhodamine B assay relative to control
Type: functional
Conditions: read-out: Activity

Row | Structure (SMILES) | growth at 0.1 µM [%]
2 | CCc1ccccc1NC(=O)c1sc2nc3c(cc2c1N)C(=O)CCC3 | 100

Test system: MDA-MB-468
Assay: Growth inhibition of human MDA-MB-468 cells incubated for 48 hrs by sulforhodamine B assay
Type: functional
Conditions: not given
Summary of the method: (§1)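 NCI60 panel at the NCI Developmental Therapeutics Program. Only compounds active in the 10 µM screen went to dose-response testing. GI50, the concentration giving 50% of maximal inhibition of proliferation, and TGI, the concentration giving total growth inhibition, were derived from the dose-response curves.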

Row | Structure (SMILES) | GI50 [nM] | TGI [µM]
3 | CCc1ccccc1NC(=O)c1sc2nc3c(cc2c1N)C(=O)CCC3 | 209 | 44.7

Same assay, conditions: read-out: LC50 (the source's name)

Row | Structure (SMILES) | CC50 [µM]
4 | CCc1ccccc1NC(=O)c1sc2nc3c(cc2c1N)C(=O)CCC3 | > 100

Test system: DU-145
Assay: Growth inhibition of human DU-145 cells incubated for 48 hrs by sulforhodamine B assay
Type: functional
Conditions: not given
Summary of the method: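 NCI Developmental Therapeutics Program NCI60 panel. Compounds that were active in the 10 µM one-dose screen went on to dose–response testing. Growth at each concentration is expressed relative to untreated control (100%). GI50 (concentration giving 50% of maximal inhibition of proliferation) and TGI (concentration giving total growth inhibition) were derived from the curves.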

Row | Structure (SMILES) | GI50 [nM] | TGI [µM]
5 | CCc1ccccc1NC(=O)c1sc2nc3c(cc2c1N)C(=O)CCC3 | 499 | > 100

Same assay, conditions: read-out: LC50 (the source's name)

Row | Structure (SMILES) | CC50 [µM]
6 | CCc1ccccc1NC(=O)c1sc2nc3c(cc2c1N)C(=O)CCC3 | > 100

Test system: SK-MEL-28
Assay: Growth inhibition of human SK-MEL-28 cells assessed as cell growth at 0.1 uM incubated for 48 hrs by sulforhodamine B assay relative to control
Type: functional
Conditions: read-out: Activity

Row | Structure (SMILES) | growth at 0.1 µM [%]
7 | CCc1ccccc1NC(=O)c1sc2nc3c(cc2c1N)C(=O)CCC3 | 79

Test system: OVCAR-3
Assay: Growth inhibition of human OVCAR-3 cells assessed as cell growth at 100 uM incubated for 48 hrs by sulforhodamine B assay relative to control
Type: functional
Conditions: read-out: Activity

Row | Structure (SMILES) | growth at 100 µM [%]
8 | CCc1ccccc1NC(=O)c1sc2nc3c(cc2c1N)C(=O)CCC3 | -36

Test system: SNB-19
Assay: Growth inhibition of human SNB-19 cells assessed as cell growth at 0.1 uM incubated for 48 hrs by sulforhodamine B assay relative to control
Type: functional
Conditions: read-out: Activity

Row | Structure (SMILES) | growth at 0.1 µM [%]
9 | CCc1ccccc1NC(=O)c1sc2nc3c(cc2c1N)C(=O)CCC3 | 88

Test system: HOP-62
Assay: Growth inhibition of human HOP-62 cells assessed as cell growth at 100 uM incubated for 48 hrs by sulforhodamine B assay relative to control
Type: functional
Conditions: read-out: Activity

Row | Structure (SMILES) | growth at 100 µM [%]
10 | CCc1ccccc1NC(=O)c1sc2nc3c(cc2c1N)C(=O)CCC3 | -22

Test system: SF-295
Assay: Growth inhibition of human SF-295 cells assessed as cell growth at 0.1 uM incubated for 48 hrs by sulforhodamine B assay relative to control
Type: functional
Conditions: read-out: Activity

Row | Structure (SMILES) | growth at 0.1 µM [%]
11 | CCc1ccccc1NC(=O)c1sc2nc3c(cc2c1N)C(=O)CCC3 | 76

Test system: OVCAR-4
Assay: Growth inhibition of human OVCAR-4 cells assessed as cell growth at 1 uM incubated for 48 hrs by sulforhodamine B assay relative to control
Type: functional
Conditions: read-out: Activity

Row | Structure (SMILES) | growth at 1 µM [%]
12 | CCc1ccccc1NC(=O)c1sc2nc3c(cc2c1N)C(=O)CCC3 | 45

Test system: SK-MEL-5
Assay: Growth inhibition of human SK-MEL-5 cells assessed as cell growth at 0.01 uM incubated for 48 hrs by sulforhodamine B assay relative to control
Type: functional
Conditions: read-out: Activity

Row | Structure (SMILES) | growth at 0.01 µM [%]
13 | CCc1ccccc1NC(=O)c1sc2nc3c(cc2c1N)C(=O)CCC3 | 96

Test system: NCI-H226
Assay: Growth inhibition of human NCI-H226 cells assessed as cell growth at 0.1 uM incubated for 48 hrs by sulforhodamine B assay relative to control
Type: functional
Conditions: read-out: Activity

Row | Structure (SMILES) | growth at 0.1 µM [%]
14 | CCc1ccccc1NC(=O)c1sc2nc3c(cc2c1N)C(=O)CCC3 | 86

Test system: HOP-92
Assay: Growth inhibition of human HOP-92 cells assessed as cell growth at 1 uM incubated for 48 hrs by sulforhodamine B assay relative to control
Type: functional
Conditions: read-out: Activity

Row | Structure (SMILES) | growth at 1 µM [%]
15 | CCc1ccccc1NC(=O)c1sc2nc3c(cc2c1N)C(=O)CCC3 | 35

Test system: HCT-116
Assay: Growth inhibition of human HCT-116 cells incubated for 48 hrs by sulforhodamine B assay
Type: functional
Conditions: not given
Summary of the method: as §1

Row | Structure (SMILES) | GI50 [nM] | LC50 (concentration killing 50% of cells) [µM] | TGI [µM]
16 | CCc1ccccc1NC(=O)c1sc2nc3c(cc2c1N)C(=O)CCC3 | 483 | > 100 | > 100

Test system: MCF7
Assay: Growth inhibition of human MCF7 cells assessed as cell growth at 1 uM incubated for 48 hrs by sulforhodamine B assay relative to control
Type: functional
Conditions: read-out: Activity

Row | Structure (SMILES) | growth at 1 µM [%]
17 | CCc1ccccc1NC(=O)c1sc2nc3c(cc2c1N)C(=O)CCC3 | 17

Test system: RPMI-8226
Assay: Growth inhibition of human RPMI-8226 cells assessed as cell growth at 100 uM incubated for 48 hrs by sulforhodamine B assay relative to control
Type: functional
Conditions: read-out: Activity

Row | Structure (SMILES) | growth at 100 µM [%]
18 | CCc1ccccc1NC(=O)c1sc2nc3c(cc2c1N)C(=O)CCC3 | -5

Test system: ACHN
Assay: Growth inhibition of human ACHN cells assessed as cell growth at 100 uM incubated for 48 hrs by sulforhodamine B assay relative to control
Type: functional
Conditions: read-out: Activity

Row | Structure (SMILES) | growth at 100 µM [%]
19 | CCc1ccccc1NC(=O)c1sc2nc3c(cc2c1N)C(=O)CCC3 | 10
